Format in all cases: ADME
The target of data set [1] is T1, UDP-glucuronosyltransferase 2B15 (Homo sapiens, UniProt P54855).
T1 sequence (P54855 whole entry): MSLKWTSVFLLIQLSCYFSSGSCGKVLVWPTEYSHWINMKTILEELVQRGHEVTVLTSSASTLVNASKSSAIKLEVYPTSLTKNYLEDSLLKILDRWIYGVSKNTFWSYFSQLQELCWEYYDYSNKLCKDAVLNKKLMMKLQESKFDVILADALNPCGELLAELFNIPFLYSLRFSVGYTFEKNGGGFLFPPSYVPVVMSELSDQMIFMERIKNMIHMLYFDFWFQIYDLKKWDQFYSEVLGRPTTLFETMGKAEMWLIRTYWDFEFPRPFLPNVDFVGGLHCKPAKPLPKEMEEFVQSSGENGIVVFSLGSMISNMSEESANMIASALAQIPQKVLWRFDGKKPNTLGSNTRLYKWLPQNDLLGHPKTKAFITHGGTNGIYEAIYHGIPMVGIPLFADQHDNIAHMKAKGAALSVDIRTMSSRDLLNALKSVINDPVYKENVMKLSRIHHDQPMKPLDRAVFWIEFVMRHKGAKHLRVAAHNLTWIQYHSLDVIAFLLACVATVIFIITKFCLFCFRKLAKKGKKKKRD
As to the kind of experiment: Activity of human UGT2B15 expressed in microsomes isolated from baculovirus infected insect cell assessed as enzyme-mediated (2S,3S,4S,5R,6R)-6-((1-carboxy-2-(4-((6-methoxy-1-methyl-1H-benzo[d]imidazol-2-yl)methoxy)phenyl)ethylthio)carbonylamino)-3,4,5-trihydroxytetrahydro-2H-pyran-2-carboxylic acid formation at 20 uM after 4 hrs by radio-HPLC/LC-MS/MS analysis in presence of UDPGA.

For data set [2], the target named is T2, UDP-glucuronosyltransferase 2B17 (Homo sapiens, UniProt O75795).
T2 sequence (O75795 whole entry): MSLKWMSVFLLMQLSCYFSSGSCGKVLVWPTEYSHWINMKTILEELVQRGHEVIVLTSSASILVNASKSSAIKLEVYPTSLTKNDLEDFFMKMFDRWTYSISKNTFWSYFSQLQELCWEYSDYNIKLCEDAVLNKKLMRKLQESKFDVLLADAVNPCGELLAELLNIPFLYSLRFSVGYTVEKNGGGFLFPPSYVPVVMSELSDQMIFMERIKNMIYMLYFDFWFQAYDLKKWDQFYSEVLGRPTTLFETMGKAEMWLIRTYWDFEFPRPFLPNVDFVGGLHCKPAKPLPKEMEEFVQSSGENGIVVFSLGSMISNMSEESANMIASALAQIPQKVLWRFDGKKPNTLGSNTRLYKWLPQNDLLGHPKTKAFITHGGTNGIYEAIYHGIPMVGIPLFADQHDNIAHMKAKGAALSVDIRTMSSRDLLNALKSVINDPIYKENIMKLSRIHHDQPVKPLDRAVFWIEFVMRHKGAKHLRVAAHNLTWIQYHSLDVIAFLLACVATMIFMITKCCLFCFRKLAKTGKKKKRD
Put plainly: Activity of human UGT2B17 expressed in microsomes isolated from baculovirus infected insect cell assessed as enzyme-mediated (2S,3S,4S,5R,6R)-6-((1-carboxy-2-(4-((6-methoxy-1-methyl-1H-benzo[d]imidazol-2-yl)methoxy)phenyl)ethylthio)carbonylamino)-3,4,5-trihydroxytetrahydro-2H-pyran-2-carboxylic acid formation at 20 uM after 4 hrs by radio-HPLC/LC-MS/MS analysis in presence of UDPGA.

In a further data set the target is Cytochrome P450 2C9 (Homo sapiens, UniProt P11712). As to the kind of experiment: Activity of human CYP2C9 expressed in microsomes isolated from baculovirus infected insect cell assessed as enzyme-mediated 5-(4-((6-methoxy-1H-benzo[d]imidazol-2-yl)methoxy)benzyl)thiazolidine-2,4-dione formation at 20 uM after 2 hrs by radio-HPLC/LC-MS/MS analysis in presence of NADPH-generating system and NADPH-generating system/SAM.
Sequence of Cytochrome P450 2C9 (P11712 whole entry): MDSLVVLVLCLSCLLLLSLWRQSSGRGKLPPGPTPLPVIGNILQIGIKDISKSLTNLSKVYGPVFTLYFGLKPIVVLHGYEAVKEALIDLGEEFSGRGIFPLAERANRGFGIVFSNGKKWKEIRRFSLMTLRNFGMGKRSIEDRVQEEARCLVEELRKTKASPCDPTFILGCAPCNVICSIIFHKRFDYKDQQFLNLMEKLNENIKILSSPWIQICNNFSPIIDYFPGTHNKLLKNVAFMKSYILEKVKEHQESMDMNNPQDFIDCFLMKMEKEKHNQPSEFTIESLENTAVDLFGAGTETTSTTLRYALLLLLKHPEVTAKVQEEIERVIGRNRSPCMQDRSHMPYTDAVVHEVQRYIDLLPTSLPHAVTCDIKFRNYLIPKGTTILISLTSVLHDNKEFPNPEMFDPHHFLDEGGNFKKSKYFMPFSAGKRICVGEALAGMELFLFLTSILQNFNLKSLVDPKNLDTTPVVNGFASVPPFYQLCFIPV

Data set [3] has as its target T3, Cytochrome P450 2C8 (Homo sapiens, UniProt P10632).
T3 sequence (P10632 whole entry): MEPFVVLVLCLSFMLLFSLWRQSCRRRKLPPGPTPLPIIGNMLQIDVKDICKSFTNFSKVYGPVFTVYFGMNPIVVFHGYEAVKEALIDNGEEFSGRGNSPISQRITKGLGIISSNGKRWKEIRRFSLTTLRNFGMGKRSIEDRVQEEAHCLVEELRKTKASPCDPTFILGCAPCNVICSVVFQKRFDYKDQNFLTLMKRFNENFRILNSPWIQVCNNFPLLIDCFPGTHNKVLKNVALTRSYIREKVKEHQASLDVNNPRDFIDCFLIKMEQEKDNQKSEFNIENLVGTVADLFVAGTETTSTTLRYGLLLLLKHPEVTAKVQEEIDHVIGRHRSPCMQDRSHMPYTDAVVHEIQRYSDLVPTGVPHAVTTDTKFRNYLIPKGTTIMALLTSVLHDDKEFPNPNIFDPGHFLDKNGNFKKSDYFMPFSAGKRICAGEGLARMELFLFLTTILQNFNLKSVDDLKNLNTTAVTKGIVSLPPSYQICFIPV
As to the kind of experiment: Activity of human CYP2C8 expressed in microsomes isolated from baculovirus infected insect cell assessed as enzyme-mediated 5-(4-((6-methoxy-1H-benzo[d]imidazol-2-yl)methoxy)benzyl)thiazolidine-2,4-dione formation at 20 uM after 2 hrs by radio-HPLC/LC-MS/MS analysis in presence of NADPH-generating system and NADPH-generating system/SAM. The gist of the method:
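Baculovirus/insect-cell microsomes expressing single human CYPs, 1 mg/ml protein, with 50 mM potassium phosphate (pH 7.4) or 100 mM Tris-HCl (pH 7.5). NADPH-generating system: 2 mM NADP⁺, 20 mM glucose 6-phosphate, 2 units/ml G6PDH, 10 mM MgCl₂. [¹⁴C]rivoglitazone at 20 μM, 2 h at 37°C with shaking. Control used insect-cell control supersomes. Stopped with acetonitrile; supernatant concentrated under nitrogen; metabolites analysed by radio-HPLC, LC-MS and LC-MS/MS.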

The target in data set [4] is T3, Cytochrome P450 2C8. As to the kind of experiment: Activity of human CYP2C8 expressed in microsomes isolated from baculovirus infected insect cell assessed as enzyme-mediated (2S,3S,4S,5R,6R)-3,4,5-trihydroxy-6-(5-(4-((6-methoxy-1-methyl-1H-benzo[d]imidazol-2-yl)methoxy)benzyl)-2,4-dioxothiazolidin-3-yl)tetrahydro-2H-pyran-2-carboxylic acid formation at 20 uM after 2 hrs by radio-HPLC/LC-MS/MS analysis in presence of UDPGA and UDPGA/SAM.

A further data set deals with Cytochrome P450 2C19 (Homo sapiens, UniProt P33261). As to the kind of experiment: Activity of human CYP2C19 expressed in microsomes isolated from baculovirus infected insect cell assessed as enzyme-mediated 3-(4-((6-methoxy-1-methyl-1H-benzo[d]imidazol-2-yl)methoxy)phenyl)-2-(methylthio)propanamide formation at 20 uM after 2 hrs by radio-HPLC/LC-MS/MS analysis in presence of NADPH-generating system/SAM.
Sequence of Cytochrome P450 2C19 (P33261 whole entry): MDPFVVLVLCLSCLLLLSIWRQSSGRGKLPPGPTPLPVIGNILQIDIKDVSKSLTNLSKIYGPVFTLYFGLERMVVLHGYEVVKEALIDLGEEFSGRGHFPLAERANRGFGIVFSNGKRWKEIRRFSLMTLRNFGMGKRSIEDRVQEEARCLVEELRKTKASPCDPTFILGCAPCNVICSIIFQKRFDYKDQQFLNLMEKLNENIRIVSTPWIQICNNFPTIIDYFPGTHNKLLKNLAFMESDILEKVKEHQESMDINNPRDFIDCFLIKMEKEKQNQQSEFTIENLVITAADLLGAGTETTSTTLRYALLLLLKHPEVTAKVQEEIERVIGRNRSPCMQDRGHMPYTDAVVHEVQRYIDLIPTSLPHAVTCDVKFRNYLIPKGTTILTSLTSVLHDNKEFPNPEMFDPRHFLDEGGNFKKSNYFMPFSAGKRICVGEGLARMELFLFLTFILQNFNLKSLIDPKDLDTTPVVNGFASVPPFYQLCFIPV

In the next data set the target is Cytochrome P450 2D6 (Homo sapiens, UniProt P10635). Put plainly: Activity of human CYP2D6 expressed in microsomes isolated from baculovirus infected insect cell assessed as enzyme-mediated 2-hydroxy-3-(4-((6-methoxy-1-methyl-1H-benzo[d]imidazol-2-yl)methoxy)phenyl)propanamide formation at 20 uM after 2 hrs by radio-HPLC/LC-MS/MS analysis in presence of NADPH-generating system and NADPH-generating system/SAM.
Sequence of Cytochrome P450 2D6 (P10635 whole entry): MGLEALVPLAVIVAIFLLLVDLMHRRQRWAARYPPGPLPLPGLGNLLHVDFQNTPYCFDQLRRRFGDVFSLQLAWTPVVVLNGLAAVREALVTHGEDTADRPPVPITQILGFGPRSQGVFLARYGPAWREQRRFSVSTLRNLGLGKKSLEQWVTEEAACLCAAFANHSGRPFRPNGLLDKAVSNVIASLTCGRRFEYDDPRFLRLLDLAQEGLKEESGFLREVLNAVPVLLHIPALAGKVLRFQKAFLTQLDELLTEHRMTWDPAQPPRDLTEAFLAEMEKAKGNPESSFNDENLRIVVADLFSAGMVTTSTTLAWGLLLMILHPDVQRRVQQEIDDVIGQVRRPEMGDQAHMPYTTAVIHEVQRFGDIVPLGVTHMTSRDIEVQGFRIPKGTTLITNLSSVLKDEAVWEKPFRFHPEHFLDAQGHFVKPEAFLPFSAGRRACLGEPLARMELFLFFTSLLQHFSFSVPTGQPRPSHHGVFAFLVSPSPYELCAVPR

The structures appear in SMILES notation.

On to `COc1ccc2nc(COc3ccc(C[14CH]4SC(=O)NC4=O)cc3)n(C)c2c1.Cl` (racemic), for which the Drug metabolism result in data set [1] is “metabolite_not_detected”; in data set [2], “metabolite_not_detected”; on Cytochrome P450 2C9, “metabolite_detected”; on Cytochrome P450 2C8 [3], “metabolite_detected”; at Cytochrome P450 2C8 [4] it was “metabolite_not_detected”; on Cytochrome P450 2C19, “metabolite_not_detected”. In addition, the Drug metabolism result at Cytochrome P450 2D6 is given as “metabolite_detected”.

(Values after ChEMBL document CHEMBL3526048, “In vitro metabolism of rivoglitazone, a novel peroxisome proliferator-activated receptor γ agonist, in rat, monkey, and human liver microsomes and freshly isolated hepatocytes” (Drug Metab Dispos, 2011).)
